In ChEMBL document CHEMBL3351820, “Development of novel membrane active lipidated peptidomimetics active against drug resistant clinical isolates” (Bioorg Med Chem, 2014) one finds MIC, HC50 and selectivity ratio data, which are given here for 5 compounds.

≈ marks a conversion by molar mass, not a printed value.

For series [1], the system named is Aspergillus fumigatus. The series can be described thus: Antifungal activity against fluconazole-resistant Aspergillus fumigatus IGMC/LM1/0336 after 24 hrs by M27-A method. The note with it: IGMC/LM1/0336, 24 h. The series is classed as functional. In a few lines:
(§1)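 Fungi at 2.5×10^3 cfu/mL in RPMI 1640 (L-glutamine, no glucose or NaHCO3, pH 7.0 with 0.165 M MOPS). Mixed 1:1 with serial 2-fold dilutions in water, incubated at 37 °C with shaking, 24 h for A. fumigatus and 48–72 h for C. albicans. Growth read by absorbance at 600 nm. MIC taken as the lowest concentration with no growth.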

In a further series the test system is Aspergillus niger. Put plainly: Antifungal activity against Aspergillus niger ATCC 64028 after 24 hrs by M27-A method. The conditions noted are these: ATCC 64028, 24 h. The series is classed as functional. In a few lines:
(§2)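 Fungi at 2.5×10^3 cfu/mL in RPMI 1640 (L-glutamine, no glucose or NaHCO3, buffered pH 7.0 with 0.165 M MOPS), mixed 1:1 with serial 2-fold aqueous dilutions. Incubated at 37 °C with shaking, 24 h for Aspergillus, 48-72 h for Candida and Cryptococcus; A600 read. MIC taken as lowest concentration with no growth.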

Series [2] relates to Escherichia coli. The series can be described thus: Antibacterial activity against Escherichia coli MTCC 0723 after 18 hrs by micro dilution broth assay. Type of series: functional. The note with it: MTCC 0723, 18 h. In outline: (§3)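 Broth microdilution (modified CLSI): mid-log inoculum at 10^5 CFU/mL in Mueller-Hinton broth; serial 2-fold dilutions of sample in 0.001% acetic acid with 0.2% BSA added. Incubated overnight at 37 °C with agitation; A600 read at 18 h. Drug-free culture and uninoculated broth as controls; triplicate.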

Series [3] has as its system Escherichia coli. The series can be described thus: Antibacterial activity against imipenem-resistant Escherichia coli PGI/ DML02292 clinical isolate after 18 hrs by micro dilution broth assay. The note with it: PGI/ DML02292, 18 h. Type of series: functional.
The next series has as its system Pseudomonas aeruginosa. Put plainly: Antibacterial activity against Pseudomonas aeruginosa MTCC 2295 after 18 hrs by micro dilution broth assay. The note with it: MTCC 2295, 18 h. Type of series: functional. In outline:
as §3

The test system of series [4] is Staphylococcus aureus. Put plainly: Antibacterial activity against Staphylococcus aureus MTCC 3160 after 18 hrs by micro dilution broth assay. Type of series: functional. The conditions noted are these: MTCC 3160, 18 h. In outline:
as §3

The subject of series [5] is Staphylococcus aureus. Put plainly: Antibacterial activity against methicillin-resistant Staphylococcus aureus PGI/ DML03149 clinical isolate after 18 hrs by micro dilution broth assay. The note with it: PGI/ DML03149, 18 h. The series is classed as functional.
The subject of another series is Bacillus subtilis. The series can be described thus: Antibacterial activity against Bacillus subtilis MTCC 2763 after 18 hrs by micro dilution broth assay. The conditions noted are these: MTCC 2763, 18 h. The series is classed as functional. In outline:
as §3

A short description of series [6]: Hemolytic activity in human RBCs. The series is classed as ADME, cell-based, Erythrocyte. The note with it: red blood cells (RBCs). In outline:
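Washed fresh human erythrocytes, 4% (v/v) in PBS (35 mM phosphate, 150 mM NaCl, pH 7.2), mixed 1:1 with 2-fold dilutions in PBS. Incubated 1 h at 37 °C without agitation, then centrifuged at 1000 g for 5 min. Supernatant hemoglobin read at 440 nm; % hemolysis = 100(A−A0)/(At−A0).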

Series [7] has as its system Candida albicans. Put plainly: Antifungal activity against Candida albicans ATCC 24433 after 48 to 72 hrs by M27-A method. Type of series: functional. In outline: as §2
In series [8] the test system is Candida albicans. Put plainly: Antifungal activity against fluconazole-resistant Candida albicans PGI/ DML0109 clinical isolate after 48 to 72 hrs by M27-A method. Type of series: functional. In outline: as §1
Another series has as its system Cryptococcus neoformans. The series can be described thus: Antifungal activity against Cryptococcus neoformans ATCC 2344 after 48 to 72 hrs by M27-A method. Type of series: functional. In outline: as §2
The test system of series [9] is Aspergillus fumigatus. Put plainly: Antifungal activity against Aspergillus fumigatus ATCC 42203 after 24 hrs by M27-A method. Type of series: functional. The conditions noted are these: ATCC 42203, 24 h. In a few lines: as §2
The nature of series [10]: Therapeutic index, ratio of HC50 for human RBCs to MIC for Escherichia coli MTCC 0723. The note with it: red blood cells (RBCs), read-out: TI.
Series [11] in a line: Therapeutic index, ratio of HC50 for human RBCs to MIC for Staphylococcus aureus MTCC 3160. The note with it: red blood cells (RBCs), read-out: TI.

On to `CCCCCCCCCC(=O)Nc1cccc(C(=O)NC(CCCN)C(=O)NC(CCCN)C(=O)NC(CCCN)C(N)=O)c1` (stereo not drawn), for which the MIC – broadly, the smallest concentration in the dilution series that meets the test's criterion for growth inhibition – came to 30 µg/mL (≈ 47.4 µM) in the series on Aspergillus fumigatus [1]; 50 µg/mL (≈ 79 µM) in the series on Aspergillus niger; 62.5 µg/mL (≈ 98.8 µM) against Escherichia coli [2]; 70 µg/mL (≈ 111 µM) against Escherichia coli [3]; 50 µg/mL (≈ 79 µM) with Pseudomonas aeruginosa; 31.2 µg/mL (≈ 49.3 µM) in the series with Staphylococcus aureus [4]. Besides, the MIC was determined as 50 µg/mL (≈ 79 µM) against Staphylococcus aureus [5]; 125 µg/mL (≈ 198 µM) against Bacillus subtilis; 62.5 µg/mL (≈ 98.8 µM) with Candida albicans [7]; 75 µg/mL (≈ 119 µM) against Candida albicans [8]; 75 µg/mL (≈ 119 µM) against Cryptococcus neoformans; 31.5 µg/mL (≈ 49.8 µM) against Aspergillus fumigatus [9]. Further, in series [6], the HC50 (in general, the concentration giving 50% haemolysis) is greater than 1000 µg/mL.
As to `CCCCCCCCCCCC(=O)Nc1cccc(C(=O)NC(CCCN)C(=O)NC(CCCN)C(=O)NC(CCCN)C(N)=O)c1` (stereo not drawn), the MIC against Aspergillus fumigatus [1] is 12.5 µg/mL (≈ 18.9 µM); with Aspergillus niger, 15 µg/mL (≈ 22.7 µM); against Escherichia coli [2], 12.5 µg/mL (≈ 18.9 µM); in the series with Escherichia coli [3], 10.5 µg/mL (≈ 15.9 µM); against Pseudomonas aeruginosa, 4.5 µg/mL (≈ 6.81 µM); against Staphylococcus aureus [4] it was 6.25 µg/mL (≈ 9.46 µM). Besides, the MIC was found to be 12 µg/mL (≈ 18.2 µM) against Staphylococcus aureus [5]; 100 µg/mL (≈ 151 µM) in the series on Bacillus subtilis; 15.5 µg/mL (≈ 23.5 µM) in the series with Candida albicans [7]; 15 µg/mL (≈ 22.7 µM) in the series on Candida albicans [8]; 12.5 µg/mL (≈ 18.9 µM) in the series with Cryptococcus neoformans; 10 µg/mL (≈ 15.1 µM) against Aspergillus fumigatus [9]. This compound registered an HC50 in series [6] of 900 µg/mL. Further, the selectivity ratio in series [10] came to 72; in series [11] it was 144.
Turning to `CCCCCCCCCCCCCC(=O)Nc1cccc(C(=O)NC(CCCN)C(=O)NC(CCCN)C(=O)NC(CCCN)C(N)=O)c1` (stereo not drawn), the MIC against Aspergillus fumigatus [1] was 6.25 µg/mL (≈ 9.07 µM); in the series on Aspergillus niger, 5 µg/mL (≈ 7.26 µM); in the series with Escherichia coli [2], 2.25 µg/mL (≈ 3.27 µM); against Escherichia coli [3] it was 4 µg/mL (≈ 5.81 µM); against Pseudomonas aeruginosa, 2.5 µg/mL (≈ 3.63 µM); against Staphylococcus aureus [4], 3.1 µg/mL (≈ 4.5 µM). Moreover, the MIC with Staphylococcus aureus [5] was determined as 4.5 µg/mL (≈ 6.53 µM); with Bacillus subtilis, 15.5 µg/mL (≈ 22.5 µM); against Candida albicans [7], 5.5 µg/mL (≈ 7.98 µM); in the series with Candida albicans [8] it was 6.25 µg/mL (≈ 9.07 µM); in the series with Cryptococcus neoformans, 10 µg/mL (≈ 14.5 µM); against Aspergillus fumigatus [9], 4.5 µg/mL (≈ 6.53 µM). Moreover, in [6], the HC50 was 750 µg/mL. Further, the figures for the selectivity ratio in series [10] and in series [11] were 333 and 242, respectively.
Turning to `CCCCCCCCCCCCCCCC(=O)Nc1cccc(C(=O)NC(CCCN)C(=O)NC(CCCN)C(=O)NC(CCCN)C(N)=O)c1` (stereo not drawn), the MIC is 5 µg/mL (≈ 6.97 µM) in the series with Aspergillus fumigatus [1]; 4.25 µg/mL (≈ 5.93 µM) in the series on Aspergillus niger; 3.5 µg/mL (≈ 4.88 µM) in the series with Escherichia coli [2]; 4.5 µg/mL (≈ 6.28 µM) against Escherichia coli [3]; 5.5 µg/mL (≈ 7.67 µM) against Pseudomonas aeruginosa; 5 µg/mL (≈ 6.97 µM) against Staphylococcus aureus [4]. The MIC in the series with Staphylococcus aureus [5] is 5 µg/mL (≈ 6.97 µM); against Bacillus subtilis, 20 µg/mL (≈ 27.9 µM); against Candida albicans [7] it was 3 µg/mL (≈ 4.18 µM); in the series with Candida albicans [8], 3.5 µg/mL (≈ 4.88 µM); against Cryptococcus neoformans it was 3.5 µg/mL (≈ 4.88 µM); in the series on Aspergillus fumigatus [9], 3.5 µg/mL (≈ 4.88 µM). In series [6], this compound came in with an HC50 of 450 µg/mL. Further, the selectivity ratio in series [10] is 129; in series [11], 90.
`CCCCCCCCCCCCCCCCCC(=O)Nc1cccc(C(=O)NC(CCCN)C(=O)NC(CCCN)C(=O)NC(CCCN)C(N)=O)c1` (stereo not drawn): the MIC came out at 2.5 µg/mL (≈ 3.36 µM) against Aspergillus fumigatus [1]; 3.5 µg/mL (≈ 4.7 µM) in the series with Aspergillus niger; 6.25 µg/mL (≈ 8.39 µM) with Escherichia coli [2]; 7.5 µg/mL (≈ 10.1 µM) in the series on Escherichia coli [3]; 10 µg/mL (≈ 13.4 µM) against Pseudomonas aeruginosa; 12.5 µg/mL (≈ 16.8 µM) against Staphylococcus aureus [4]. The MIC is 10.5 µg/mL (≈ 14.1 µM) against Staphylococcus aureus [5]; 25 µg/mL (≈ 33.6 µM) with Bacillus subtilis; 2.25 µg/mL (≈ 3.02 µM) against Candida albicans [7]; 2 µg/mL (≈ 2.68 µM) against Candida albicans [8]; 6.5 µg/mL (≈ 8.72 µM) in the series on Cryptococcus neoformans; 2 µg/mL (≈ 2.68 µM) in the series with Aspergillus fumigatus [9]. The HC50 in [6] came to 250 µg/mL. Moreover, the selectivity ratio is 40 in series [10] and 20 in series [11].
